# SR-BI DiI-HDL act: enhances SR-BI lipid uptake from DiI-HDL. actives 0.096% (n = 320,000). activation, % at 12.5 µM. AID 504775. CHO ldlA[mSR-BI] cells, DiI-HDL uptake fluorescence, 3 h; 100 = double the neutral-control signal;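 active means mean replicate activation of at least 60% and every replicate at or above 60%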
#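 Assay system: LDL receptor-deficient CHO ldlA cells overexpressing murine SR-BI / Medium: BSA-supplemented, HEPES-buffered Ham's F12, pH 7.4 / Probe or stimulus: DiI-labelled HDL at 10 µg/mL final / Timing: compound with DiI-HDL co-incubation, 3 h at 37 °C / Technique: bottom-read cell fluorescence after medium removal, ex 550/em 595 nm / Measure: HDL uptake via cellular fluorescence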
# GRK2 aptamer HTS: human GRK2 inhibition via aptamer displacement. P25098. bead flow cytometry, FAM-aptamer displacement from GRK2. inhibition of aptamer binding, % at 10 µM. actives 0.59% (n = 330,000). AID 488847;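 active means inhibition of aptamer binding above 40%, roughly 3 SD of noise, on plates passing a quality check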;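 further: median bead fluorescence of bound FAM aptamer so fluorescent compounds give negative values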
# SR-BI DiI inh: blocks mouse SR-BI lipid uptake from DiI-HDL; Q61009; ldlA[mSR-BI] CHO cells, DiI-HDL uptake fluorescence, 3 h; inhibition, % at 12.5 µM; actives 0.96% (n = 320,000);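 active means mean replicate inhibition of at least 70% and a set share of replicates each scoring 70 or more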
# Rin1 Abl inh: blocks binding of human Rin1 to Abl; actives 0.4% (n = 360,000); TR-FRET Rin1/Abl binding, biochemical; P00519+Q13671; inhibition, % at 7.35 µM; in the data active means inhibition above about 5%, passing the limit was not always enough
# GRK2 inh confirm: confirmation of human GRK2 inhibitors displacing RNA aptamer | actives 4% (n = 2,000) | aptamer displacement, % at 10 µM | bead-bound GRK2, FAM-aptamer displacement, flow cytometry | shares compounds with GRK2 aptamer HTS;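 active means aptamer displacement above 40%, near three times the noise of non-fluorescent compounds, on plates passing quality checks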;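 further: negative values mostly reflect intrinsic compound fluorescence rather than true enhancement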
# FAM quench CP1: aptamer fluorescence quenching in GRK2 counter-screen; shares compounds with GRK2 aptamer HTS; Carboxyfluorescein RNA aptamer on beads, flow cytometry quenching; stronger effect = lower value; fluorescence response (% of DMSO), % at 10 µM; 2,000 tested, under 10 active; AID 504580;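 active means compounds that quench the bead-bound fluorescent RNA probe, cutting fluorescence to under half of the solvent control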;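 further: counterscreen run without GRK2 so only probe quenching by compound is measured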
# GRK2 CP2: human GRK2 inhibition confirmation, cherry pick 2. inhibition of aptamer binding, % at 10 µM. bead-bound GRK2, FAM-aptamer displacement, flow cytometry. 360 tested, under 10 active. AID 504782. shares compounds with GRK2 aptamer HTS;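 active means inhibition of aptamer binding above 40%, about triple the noise seen with nonglowing compounds, on plates passing quality control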;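 further: negative values mostly come from compounds that fluoresce themselves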
# FAM quench CP2: quenches fluorescent RNA aptamer, GRK2 hit artifact; shares compounds with GRK2 aptamer HTS; 360 tested, under 10 active; fluorescence response vs DMSO, % at 10 µM; carboxyfluorescein RNA aptamer beads, flow cytometry quenching; stronger effect = lower value;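 active means response vs DMSO under 50%, meaning signal dropped by over half, treated as fluorescence quencher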;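 further: labelled aptamer on streptavidin beads without GRK2 as a quench counter-screen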
# A number is an active result; 0 = inactive; - = no result shown. This is a sample that favours compounds with a hit; in the whole collection about 1.9% have one here.
SMILES,SR-BI DiI-HDL act,GRK2 aptamer HTS,SR-BI DiI inh,Rin1 Abl inh,GRK2 inh confirm,FAM quench CP1,others
O=C(NCc1ccc(F)cc1)c1c2c(nc3ccccc13)CCC2,0,0,0,0,-,-,GRK2 CP2=0;FAM quench CP2=0
O=C(NCc1ccco1)c1c2c(nc3ccccc13)CCC2,0,0,0,0,-,-,GRK2 CP2=0;FAM quench CP2=0
CCN(c1ccccc1)S(=O)(=O)c1ccc(C(=O)N2CCN(c3ccccc3)CC2)cc1,0,0,0,0,-,-,
O=C(O)c1c2c(nc3ccc(F)cc13)CCC2,0,72.0,0,0,0,0,
COC(=O)c1cc(Cl)nc2ccccc12,0,87,0,0,0,0,
O=C(O)CNC(=O)c1ccccc1F,0,0,0,0,-,-,
O=S(=O)(Nc1cc(Sc2cccc3cccnc23)c(O)c2ccccc12)c1ccc(F)cc1,-,42,-,-,0,0,
Cc1ccc(S(=O)(=O)N2CCOCC2)cc1NC(=O)CN(C)C1CCS(=O)(=O)C1 (stereo not drawn),-,0,-,0,-,-,
CN(C)/N=C/c1ccc(/C=N/NC(N)=S)o1,0,0,0,0,-,-,
O=C(CSc1nc2sc3c(c2c(=O)n1-c1ccccc1)CCCC3)N/N=C/c1ccccc1C(=O)O,0,0,0,0,-,-,
O=C(c1ccco1)N1CCN(C2CN(Cc3ccc([N+](=O)[O-])cc3)S(=O)(=O)C2)CC1 (stereo not drawn),-,-,-,0,-,-,
CSc1ccc(/C=C/C(=O)c2ccc(NC(C)=O)cc2)cc1,0,88.0,0,0,0,0,
Cc1ccc(NC(=O)C(C)Sc2nnc3n2CCCCC3)cc1S(=O)(=O)N1CCOCC1 (stereo not drawn),-,-,-,0,-,-,
O=C(NCc1ccco1)c1cccc(NC(=O)c2ccco2)c1,0,0,0,0,0,0,
COc1cccc(NC(=O)CCCCCN2C(=O)[C@@H]3Cc4ccccc4CN3C2=O)c1,0,0,0,0,0,0,
CCC(C)(C)n1nnnc1C(c1ccc2ncccc2c1)N1CCN(c2nc3ccccc3s2)CC1 (stereo not drawn),0,0,0,0,0,0,
Cn1c(=O)n(C)c2cc(CNC(=O)[C@H]3O[C@@H](n4ccc(=O)[nH]c4=O)[C@H](O)[C@@H]3O)ccc21,-,-,-,0,-,-,
COc1cc(OC)c(C(=O)Nc2ccc3ccccc3c2)cc1OC,0,0,0,0,-,-,
CCn1c(SCC(=O)OC)nc2sc3c(c2c1=O)CCC3,0,0,0,0,-,-,GRK2 CP2=0;FAM quench CP2=0
O=C(Nc1nc2c(ccc3ccccc32)s1)c1ccco1,0,0,0,0,-,-,GRK2 CP2=0;FAM quench CP2=0
CC1(NC(=O)Cc2csc(-c3cccc(Cl)c3)n2)CCS(=O)(=O)C1 (stereo not drawn),0,0,0,0,-,-,
CC1CCCN(S(=O)(=O)c2ccc(C(=O)Nc3nnc(C4CC4)o3)cc2)C1 (stereo not drawn),0,0,0,0,-,-,
CN(Cc1ccccc1)c1nc(CN2CCOCC2)nc2scc(-c3ccccc3)c12,0,0,0,0,0,0,
CCOC(=O)N1CCC(NC(=O)c2ccc3c(c2)N(Cc2ccc(C)cc2)CCS3)CC1,0,0,0,0,-,-,
CCOc1ccccc1CNC(=O)C1CCN(c2nn3c(=O)cc(C)nc3s2)CC1,0,0,0,0,-,-,
CN(C)CCCn1cnc2c1c(=O)[nH]c(=O)n2Cc1ccccc1,0,99,0,0,0,0,
O=C(O)CSc1nc2sc3c(c2c(=O)n1-c1ccccc1)CCC3,0,0,0,0,-,-,GRK2 CP2=0;FAM quench CP2=0
CCOC(=O)C1(CCCc2ccccc2)CCN(CCCn2cccn2)CC1,0,93,0,0,0,0,
C=C(C)CCOC(=O)C(CC(=O)O)NCc1ccco1 (stereo not drawn),-,43,-,0,0,0,
